Laboratory results: PubChem BioAssay
Inconclusive results are not listed.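 The calls were made as follows, unless noted: active = growth inhibition above 25% in both replicates, a cutoff set 3 SD above the mean; inconclusive = above 25% in only one replicate; inactive = the rest.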

Assays:
[1] = OD615 S. cerevisiae growth inhibition, permissive medium, pilot counter-assay, permissive growth control for S. cerevisiae lifespan shortening project (AID 705); settings: OD615, 24 h, at 10 µM, stronger effect = higher value
How it was run: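 System: Engineered DeaD yeast | Buffer or medium: SC raffinose/galactose permissive medium | Doses: 10 µM single dose, 0.25% DMSO | Times: 24 h exposure, 30 °C | Measured by: OD615 turbidity read | Read-out: Yeast growth inhibition indicated by reduced 24 h OD615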

[2] = Restrictive medium S. cerevisiae growth inhibition, OD615, pilot screen of yeast lifespan reduction project, restrictive growth control (AID 706;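 active = growth inhibition above a set limit, 3 SD over mean compound inhibition, in both replicates, cut at about 43% in these data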;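 also: modified DeaD lifespan yeast strain shifted to restrictive glucose medium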); settings: OD615, 48 h, at 10 µM, stronger effect = higher value
How it was run: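 Assay system: engineered S. cerevisiae DeaD strain; Buffer or medium: CSMM-D glucose medium; Dosing: 10 µM compound, 0.25% DMSO; Times: cell pre-growth 4 h, compound exposure 48 h, 30 °C; Detection: absorbance (optical density) measured at 615 nm.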

[3] = viability gain of MRP-1-high H69AR cells under doxorubicin, pilot screen, MRP-1 activator project, CellTiter-Glo, duplicate (AID 807;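 active = viability increase at or above a cutoff of the median across tested compounds plus 3 SD, cut at about 8.5% in these data, passing the limit was not always enough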;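 also: compound pretreatment 18-22 h then 72 h combined with doxorubicin; 0% = doxorubicin alone and 100% = vehicle without doxorubicin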); settings: H69AR viability with doxorubicin, CellTiter-Glo luminescence; at 10 µM; stronger effect = higher value
[4] = growth suppression of PTEN-deleted HCT116, pilot screen, cell-based, HCT116 clonal line, CellTiter-Glo (AID 824;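 active = viability at or below 27.92% in each of two runs, the all-compound median minus 4 SD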;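 also: 0% = 20 µM Hyamine control and 100% = vehicle cell control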); settings: 60 h, at 10 µM, stronger effect = lower value
[5] = inhibitors of the yeast RAM network, pilot screen, dse1pr::URA3 reporter, 5-FOA selection (AID 869;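 active = inhibition over a set limit, the all-compound mean plus 3 SD, in both replicate runs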;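 also: 0% = DMSO wells with no growth and 100% = 10 µM 1-NA-PP1 with full growth; RAM network block rescues cells from 5-FOA so hits raise OD615 growth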); settings: S. cerevisiae dse1pr::URA3 5-FOA growth, OD615, 2 d; at 10 µM; stronger effect = higher value; strain carries analog-sensitive mutant Cbk1 kinase
[6] = RAM signaling pathway blockade in yeast – S. cerevisiae, Pdr1DBD-CYC8 efflux-inhibited sensitized strain, primary screen (AID 1298;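 active = RAM network inhibition above 8.4% in each of two replicates, 3 SD over the compound average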;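 also: 0% = DMSO untreated cells without growth and 100% = 10 µM 1-NA-PP1 full growth; higher means more yeast growth rescued from 5-FOA killing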); settings: S. cerevisiae cbk1-as DSE1-URA3 strain, 5-FOA growth OD615, 2 d; at 50 µM; stronger effect = higher value
[7] = growth suppression of beta-catenin knockout HCT116, pilot screen, human colon tumor cells (AID 823;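 active = cell viability at or below a set limit in both duplicate runs, the limit being the all-compound median minus 4 SD, cut at about 23% in these data, passing the limit was not always enough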;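 also: 0% = wells killed by 20 µM Hyamine and 100% = untreated DMSO cell wells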); settings: CellTiter-Glo, 60 h, at 10 µM, stronger effect = lower value

O=C(CN1CCN(c2ccccn2)CC1)N(c1ccccc1)c1ccc2ccccc2c1
inactive: growth inhibition [1] -6.17% | growth inhibition [2] -0.835% | viability increase [3] -1.57% | viability [4] 69.9% | inhibition [5] 2.88% | RAM network inhibition [6] 5.32%

CCOC(=O)C1=C(C)N=c2s/c(=C\c3ccncc3)c(=O)n2C1c1ccc2c(c1)OCO2 (centres undefined)
inactive: growth inhibition [1] -12% | growth inhibition [2] 23.8% | viability increase [3] -7.87% | inhibition [5] 3.46% | RAM network inhibition [6] 8.86%

Cc1ccccc1CN1C(=O)C(O)(CC(=O)c2ccncc2)c2ccccc21 (centres undefined)
inactive: growth inhibition [1] -11.4% | growth inhibition [2] -5.55% | viability increase [3] -5.61% | inhibition [5] 1.28% | RAM network inhibition [6] 5.38%

CSc1nc2c(cnn2-c2ccc(C)c(C)c2)c(=O)[nH]1
inactive: growth inhibition [1] 3.89% | growth inhibition [2] 1.82% | viability increase [3] -8.82% | inhibition [5] 2.08% | RAM network inhibition [6] 0.57%

CCOc1ccc(-c2cc(CCCC(=O)Nc3cccc(OC)c3)no2)cc1
inactive: growth inhibition [1] -6.04% | growth inhibition [2] 3.52% | viability increase [3] -5.12% | inhibition [5] 3.28% | RAM network inhibition [6] 0.05%

Cc1cccc(N(C)c2cc(C)nc3nc(C)nn23)c1
inactive: growth inhibition [1] -14.5% | growth inhibition [2] -6.39% | viability [7] 64.8% | viability [4] 53.3% | inhibition [5] 2.03% | RAM network inhibition [6] 5.5%

CC1=C(C(=O)OCc2ccc3c(c2)OCO3)C(c2ccccc2)NC(=O)N1 (centres undefined)
inactive: growth inhibition [1] -12% | growth inhibition [2] -9.41% | viability increase [3] -4.88% | inhibition [5] 1.81% | RAM network inhibition [6] 2.03%

Cn1c(C(=O)NC2CCCCCC2)cc2c(=O)n(C)c3ccccc3c21
inactive: growth inhibition [1] 1.31% | growth inhibition [2] -8.3% | viability increase [3] -6.4% | inhibition [5] 1.1% | RAM network inhibition [6] 2.31%

O=C(O)c1cccc(N2C(=O)C3CC=C(Cl)CC3C2=O)c1 (centres undefined)
inactive: growth inhibition [1] -4.4% | growth inhibition [2] -10.2% | viability [7] 95.6% | viability [4] 92.4% | inhibition [5] 1.16% | RAM network inhibition [6] 3.38%

O=C(Cn1c(=O)oc2cc(S(=O)(=O)N3CCCC3)ccc21)NCc1ccccn1
inactive: growth inhibition [1] 8.21% | growth inhibition [2] 0.96% | viability [7] 107% | viability [4] 104% | inhibition [5] 1.01% | RAM network inhibition [6] -0.87%

Cc1cc(C(=O)N2CCN(c3ccccn3)CC2)c(C)o1
inactive: growth inhibition [1] 9.65% | growth inhibition [2] -7.73% | viability increase [3] -5.92% | viability [4] 96.3% | inhibition [5] 0.945% | RAM network inhibition [6] 4.2%

O=C(CSc1nc(-c2ccco2)cc(C(F)(F)F)n1)Nc1ccc(C(=O)N2CCCCC2)cc1
inactive: growth inhibition [1] 0.645% | growth inhibition [2] -0.65% | viability increase [3] -2.87% | inhibition [5] 1.97% | RAM network inhibition [6] 3.42%

Cc1ccc(S(=O)(=O)NC(=O)Nn2c(C)nnc2C)cc1
inactive: growth inhibition [1] -8.7% | growth inhibition [2] -6.25% | viability increase [3] -0.15% | viability [4] 102% | inhibition [5] 0.75% | RAM network inhibition [6] 4.31%

c1coc(CNc2c3c(nc4ccccc24)CCC3)c1
inactive: growth inhibition [1] -9.23% | growth inhibition [2] -0.365% | viability increase [3] -5.72% | inhibition [5] -0.205% | RAM network inhibition [6] 0.83%

Cc1nc(N2CCN(Cc3ccc4c(c3)OCO4)CC2)c2oc3ccccc3c2n1
inactive: growth inhibition [1] -0.195% | growth inhibition [2] -1.24% | viability increase [3] -4.93% | inhibition [5] 2% | RAM network inhibition [6] 4.68%

Cc1cc(N2CCN(S(=O)(=O)c3ccc(Cl)cc3)CC2)c2ccccc2n1
inactive: growth inhibition [1] -3.2% | growth inhibition [2] -2.46% | viability increase [3] -2.62% | inhibition [5] -0.15% | RAM network inhibition [6] 2.74%

COC(=O)CCc1nc2ccccc2[nH]c1=O
inactive: growth inhibition [1] -6.03% | growth inhibition [2] -5.04% | viability increase [3] -0.31% | viability [4] 100% | inhibition [5] 1.4% | RAM network inhibition [6] 2.15%

Cc1ccc(N2CC(C(=O)OCC(=O)C(C)(C)C)CC2=O)cc1 (centres undefined)
inactive: growth inhibition [1] 7.84% | growth inhibition [2] 8.49% | viability increase [3] -1.06% | viability [4] 101% | inhibition [5] 0.56% | RAM network inhibition [6] 3.64%

O=C(CSc1oc(-c2ccc(F)cc2)nc1S(=O)(=O)c1ccc(F)cc1)NCC1CCCO1 (centres undefined)
inactive: growth inhibition [1] -8.11% | growth inhibition [2] -3.3% | viability increase [3] -7.22% | inhibition [5] 1.05% | RAM network inhibition [6] 6.87%

CN1C(=O)C(O)(CC(=O)c2ccccn2)c2cc(Br)ccc21 (centres undefined)
inactive: growth inhibition [1] -0.08% | growth inhibition [2] 6.53% | viability increase [3] -7.14% | inhibition [5] 0.9% | RAM network inhibition [6] 3.11%

CC(NC(=O)CN1CCN(Cc2ccc(Cl)cc2)C1=O)c1ccc2c(c1)OCCO2 (centres undefined)
inactive: growth inhibition [1] 2.64% | growth inhibition [2] -21.2% | viability [7] 84.1% | viability [4] 86.3% | inhibition [5] -0.3% | RAM network inhibition [6] 0.27%

CCN1CCN(c2cc(C)c3cc(NC(=O)c4ccc(Br)o4)ccc3n2)CC1
inactive: growth inhibition [1] -8.91% | growth inhibition [2] -15.6% | viability increase [3] -8.37% | inhibition [5] 1.75% | RAM network inhibition [6] 0.84%

Cn1nc(-c2ccc(Cl)cc2)c2cc(C(=O)NCCN3CCOCC3)sc21
inactive: growth inhibition [1] -4.46% | growth inhibition [2] -5.2% | viability increase [3] -7.41% | inhibition [5] 0.45% | RAM network inhibition [6] -1.47%

O=C(Nc1nnc(-c2cccs2)o1)c1cccc(Oc2ccccc2)c1
inactive: growth inhibition [1] 16.2% | growth inhibition [2] 24.4% | viability increase [3] -6.06% | inhibition [5] 1.83% | RAM network inhibition [6] 2.76%

N#Cc1nc(COc2cccc(Cl)c2)oc1N1CCCC1
inactive: growth inhibition [1] 4.94% | growth inhibition [2] 11.2% | viability [7] 82.7% | viability [4] 82.7% | inhibition [5] -0.7% | RAM network inhibition [6] 0.47%

O=C(Cc1c(C(=O)O)[nH]c2ccccc12)Nc1ccc2c(c1)OCO2
inactive: growth inhibition [1] -7.96% | growth inhibition [2] -0.57% | viability increase [3] -2.23% | viability [4] 99.7% | inhibition [5] 0.445% | RAM network inhibition [6] 2.01%

COCCNC(=O)NC1(C(F)(F)F)Oc2ccc(Cl)cc2O1 (centres undefined)
inactive: growth inhibition [1] -0.985% | growth inhibition [2] -0.285% | viability increase [3] -4.63% | viability [4] 41.9% | inhibition [5] 0.43% | RAM network inhibition [6] 5.07%

CCc1ccc(C2CC(c3ccccc3C)n3nc(N)nc3N2)cc1 (centres undefined)
inactive: growth inhibition [1] 7.95% | growth inhibition [2] -3.1% | viability [7] 87.5% | viability [4] 79.6% | inhibition [5] 0.19% | RAM network inhibition [6] 6.27%

COc1ccc(S(=O)(=O)Cc2ccc(C(=O)N3CCN(c4ccc(Cl)cc4)CC3)o2)cc1
inactive: growth inhibition [1] 2.93% | growth inhibition [2] -3.86% | viability increase [3] -4.86% | inhibition [5] 0.375% | RAM network inhibition [6] 6.31%

O=C(CCc1ccccc1)Nc1nnc(-c2ccc3c(c2)CCCC3)o1
inactive: growth inhibition [1] -1.89% | growth inhibition [2] 11.3% | viability [7] 53.6% | viability [4] 72.1% | inhibition [5] 0.09% | RAM network inhibition [6] 5.06%

O=C(CCS(=O)(=O)c1ccccc1)Nc1nc2c(s1)CCCC2
inactive: growth inhibition [1] -16.6% | growth inhibition [2] -17.7% | viability increase [3] -8.89% | inhibition [5] 0.495% | RAM network inhibition [6] 3.5%

COc1cccc(C(=O)Nc2nnc(-c3ccc(Cl)cc3)o2)c1
inactive: growth inhibition [1] 2.17% | growth inhibition [2] 2.42% | viability increase [3] -3.33% | inhibition [5] 1.6% | RAM network inhibition [6] -1.16%

CC1=C(C(=O)N2CCOCC2)C(c2cc(C)cs2)NC(=O)N1 (centres undefined)
inactive: growth inhibition [1] -9.44% | growth inhibition [2] 2.88% | viability increase [3] -0.83% | viability [4] 101% | inhibition [5] 2.48% | RAM network inhibition [6] 3.08%

CCn1c(=O)c(=O)[nH]c2cc(C(=O)NC3CCCc4ccccc43)ccc21 (centres undefined)
inactive: growth inhibition [1] -2.89% | growth inhibition [2] -5.91% | viability increase [3] -5.19% | inhibition [5] 1.7% | RAM network inhibition [6] 3.67%

O=C(Nc1nnc(-c2cccs2)o1)c1cccc(F)c1
inactive: growth inhibition [1] -18.7% | growth inhibition [2] 9.29% | viability increase [3] -1.42% | inhibition [5] 0.745% | RAM network inhibition [6] 3.47%

OC(COc1ccc(C2C=CCC2)cc1)CN1CCCCC1 (centres undefined)
inactive: growth inhibition [1] 0.36% | growth inhibition [2] -8.12% | viability increase [3] -4.7% | inhibition [5] 1.75% | RAM network inhibition [6] 3.83%

Cc1ccc(NC(=O)CC2SC3=NCCN3C2=O)cc1 (centres undefined)
inactive: growth inhibition [1] 3.71% | growth inhibition [2] 10.6% | viability increase [3] 3.08% | viability [4] 96.1% | inhibition [5] 1.66% | RAM network inhibition [6] 1.49%

COc1ccc(NC(=O)NCCCN2CCN(c3cc(C)ccc3C)CC2)cc1
inactive: growth inhibition [1] -11.2% | growth inhibition [2] -19.5% | viability increase [3] -6.14% | inhibition [5] 0.485% | RAM network inhibition [6] 2.1%

CSc1nc(N2CCN(CCO)CC2)c2sc3nc(-c4ccco4)c4c(c3c2n1)CCC4
inactive: growth inhibition [1] -5.56% | growth inhibition [2] -10.7% | viability increase [3] -8.19% | inhibition [5] -1.67% | RAM network inhibition [6] -2.9%

COc1cc(C(=O)N2CCN(c3ccc(C)cc3C)CC2)cc(OC)c1OC
inactive: growth inhibition [1] -4.88% | growth inhibition [2] 2.84% | viability increase [3] -5% | inhibition [5] 0.135% | RAM network inhibition [6] 4.77%

Cc1noc(C)c1C(=O)NCCCc1ccccc1
inactive: growth inhibition [1] -4.23% | growth inhibition [2] -7.88% | viability increase [3] -1.07% | viability [4] 103% | inhibition [5] 0.62% | RAM network inhibition [6] 0.21%

Brc1ccc(CSc2ncn[nH]2)cc1
inactive: growth inhibition [1] -0.435% | growth inhibition [2] 12.1% | viability [7] 95.3% | viability [4] 95.3% | inhibition [5] 0.94% | RAM network inhibition [6] 0.27%

Cc1noc(/C=C/N(C)C)c1S(=O)(=O)N1CCCC(C(=O)NC2CCCCC2C)C1 (centres undefined)
inactive: growth inhibition [1] -2.76% | growth inhibition [2] -6.36% | viability [7] 87.1% | viability [4] 83.2% | inhibition [5] 1.89% | RAM network inhibition [6] 7.7%
